Source: ChEMBL document CHEMBL3751823, “Design, synthesis and antitrypanosomal activities of 2,6-disubstituted-4,5,7-trifluorobenzothiophenes” (Eur J Med Chem, 2016)

Experiments:
[1] = test system: Trypanosoma brucei rhodesiense; assay: Antitrypanosomal activity against Trypanosoma brucei rhodesiense STIB 900 after 72 hrs by alamar blue assay; format: functional, organism-based; conditions: STIB 900, 72 h
In short: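 Bloodstream forms of clone STIB 900 (patient isolate, Tanzania 1982), 1 × 10^3 per well, exposed to 3-fold serial dilutions from a top concentration of 30 μg/ml. DMSO stocks were diluted in medium. Incubation 72 h at 37 °C, 5% CO2, in triplicate. Alamar Blue was then added for 2-4 h more. Fluorescence read at ex 530/em 580 nm, IC50 by curve fit.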

MCF7 = assay: Cytotoxicity against human MCF7 cells assessed as inhibition of cell proliferation; format: cell-based
[2] = Selectivity index, ratio of IC50 for cytotoxicity against human MCF7 cells to IC50 for Trypanosoma brucei rhodesiense STIB 900; format: toxicity, cell-based; conditions: read-out: Ratio IC50

Compound | IC50 [1] [µM] | IC50 (MCF7) [µM] | selectivity ratio [2]
COC(=O)c1cc2c(F)c(F)c(Oc3ccccc3Br)c(F)c2s1 | 30 | > 25 | –
COC(=O)c1cc2c(F)c(F)c(-n3cnc4ccccc43)c(F)c2s1 | 0.6 | > 12 | > 20
COC(=O)c1cc2c(F)c(F)c(Sc3ccccc3Br)c(F)c2s1 | 11.9 | > 25 | –
COC(=O)c1cc2c(F)c(F)c(Sc3ccc(C(C)(C)C)cc3)c(F)c2s1 | 67.2 | > 50 | –
COC(=O)c1cc2c(F)c(F)c(-n3ccnc3)c(F)c2s1 | 130 | > 100 | –
O=C(c1ccccc1)c1cc2c(F)c(F)c(Sc3ccccc3Br)c(F)c2s1 | 9.8 | > 25 | –
O=C(c1ccccc1)c1cc2c(F)c(F)c(Oc3ccccc3Br)c(F)c2s1 | 15.9 | > 25 | –
O=C(c1ccccc1)c1cc2c(F)c(F)c(-n3ccnc3)c(F)c2s1 | 33 | > 60 | –
COC(=O)CSc1c(F)c(F)c2cc(C(=O)OC)sc2c1F | > 10 | > 25 | –
O=C(c1ccccc1)c1cc2c(F)c(F)c(-n3cnc4ccccc43)c(F)c2s1 | 0.53 | > 25 | 50
O=C(CSc1c(F)c(F)c2cc(C(=O)c3ccccc3)sc2c1F)c1ccccc1 | > 10 | > 50 | –
CC(C)(C)c1ccc(Sc2c(F)c(F)c3cc(C(=O)c4ccccc4)sc3c2F)cc1 | 31.4 | > 25 | –
Nc1nc(N)nc(Nc2ccc([As]3SCC(CO)S3)cc2)n1 (configuration not stated) [MELARSOPROL] | 0.051 | – | –
